Bioassay records from PubChem.
The sample as a whole holds a higher share of hits than the screen did.
HCT116 PTEN-null = PTEN-deleted cell growth suppression | HCT116 PTEN-null viability, CellTiter-Glo, 60 h; stronger effect = lower value | viability, % at 10 µM | hit rate 1.2% among 140,000 | AID 827;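 active means viability at or below a set limit, 4 SD under the median of all tested compounds, cut at about 3.7% in these data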;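 further: PTEN knockout HCT116 line with beta catenin targeted HCT116 as companion control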
Fibroblast inh = blocks proliferation of human lung fibroblasts; viability, % at 10 µM; LL 47 human lung fibroblast viability, ATP luminescence; stronger effect = lower value; hit rate 1.1% among 85,000;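 active means viability at or below 50% in the single dose screen; inactive means viability above 50%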;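 further: compound exposure lasted 72 h before the ATP readout; 100% = median luminescence of untreated cell-only wells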
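Test system: LL 47 human lung fibroblasts; Quantity: 1,150 cells/well; Buffer or medium: IMEM plus 15% FBS; Dosing: tenfold compound dosing solution, DMSO at 0.1%; Timing: overnight cell rest, 72 h compound treatment at 37 °C; Detection: ATP-based CellTiter-Glo luminescent readout; Read-out basis: viability percentage against median untreated-cell control; Controls: cell-only wells, no compound.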
HUVEC prolif 384 = human endothelial cell proliferation inhibition | HUVEC proliferation, CellTiter-Glo luminescence, 72 h; stronger effect = lower value | viability, % at 10 µM (by protocol) | hit rate 1.1% among 86,000 | AID 648;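 active means viability at or below 30%; inactive means viability above 30%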;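 further: 100% = median luminescence of DMSO-only cell control wells on each plate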
HCT116 bCat-KO = beta-catenin-lacking colon tumor cell growth suppression | HCT116 beta-catenin knockout viability, CellTiter-Glo, 60 h; stronger effect = lower value | viability, % at 10 µM | hit rate 1.5% among 140,000 | AID 818;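 active means viability at or under a set limit, the compound median less 4 SD, cut at about 6% in these data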;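 further: 0% = Hyamine 1622 control at 20 µM and 100% = untreated cell control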
H69AR inhibit = growth inhibitors of human H69AR lung tumor cells | H69AR lung tumor viability, ATP luminescence, 72 h; stronger effect = lower value | viability, % at 10 µM | hit rate 6% among 85,000 | AID 598;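 active means viability at or below 40%; inactive means viability above 40%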;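 further: multidrug resistant small cell line overexpressing MRP-1 efflux transporter; 100% = mean luminescence of untreated control wells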
* hit, by the source's call; . = no result shown.

SMILES	HCT116 PTEN-null	Fibroblast inh	HUVEC prolif 384	HCT116 bCat-KO	H69AR inhibit
CCOC(=O)C1Cc2cc3c(cc2C1=O)CC(C(=O)OCC)C3=O (configuration not stated)	92	103	110	95	20*
CCOC(=O)c1ccc2nc(NC(=O)c3cccs3)sc2c1	69	88	75	74	38*
CC(NC(=O)c1ccc(F)cc1)c1ccccc1 (configuration not stated)	90	.	.	85	.
CCN1CCN(CC(=O)N/N=C/c2ccc(F)cc2F)CC1	82	.	.	78	.
COc1cc(-c2noc(CCCC(=O)NC3CCCCC3)n2)cc(OC)c1OC	91	101	89	90	65
Cc1ccc(NC(=O)NNC(=O)c2cccs2)cc1	89	.	.	93	.
CCCn1cnc2c(c1=O)c1nc3ccccc3nc1n2Cc1ccccc1OC	112	.	.	112	.
COc1ccc(C)cc1NC(=O)C(NCC1CCCO1)c1ccccc1 (configuration not stated)	91	.	.	83	.
COc1cc(COCC(O)CN2CCN(CCN3C(=O)c4cccc5cccc(c45)C3=O)CC2)cc(OC)c1OC (configuration not stated)	32	.	.	29	.
CC(=O)c1cc2c(cc1NS(=O)(=O)c1ccccc1)OCO2	88	84	80	87	82
CCn1c(SCC(=O)NC(=O)NCc2ccco2)nc2sc(C)c(C)c2c1=O	96	.	.	88	.
S=C(Nc1ccc(Br)cc1)NC1CCCC1	85	.	.	83	.
COc1cccc(-c2nn(-c3ccccc3)cc2/C=C\C(=O)c2cccs2)c1	10	.	.	10	.
O=C(NC(Nc1nc2ccc([N+](=O)[O-])cc2s1)(C(F)(F)F)C(F)(F)F)c1ccccc1Cl	1.4*	.	.	1.7*	.
Cc1cccc(N/C(N)=N/c2nc(C(F)(F)F)cc(=O)[nH]2)c1C	28	.	.	53	.
CCOC(=O)c1c(-c2cccs2)csc1NC(=O)CNCCN1CCOCC1	80	.	.	74	.
Cc1cc2nnc(SCC(=O)Nc3cccc(S(=O)(=O)N4CCOCC4)c3)n2c2ccccc12	86	.	.	92	.
Cc1cc(NC(=O)COC(=O)C(Nc2ccc(C(F)(F)F)cc2Cl)C(C)C)no1 (configuration not stated)	51	92	13*	62	75
CCn1c(/C=C/Nc2ccccc2)[n+](CC)c2cc(Cl)c(Cl)cc21	1.3*	.	.	1.5*	.
O=C(NCc1ccccc1)c1ccc(S(=O)(=O)N2CCCc3ccccc32)cc1	78	93	91	82	61
CN1CCN(C(=O)CSc2nc(-c3cccs3)cc(-c3cccs3)c2C#N)CC1	4	53	2.0*	3.1*	5.4*
C=CCn1c(Cc2ccc(OC)cc2)nnc1SCc1nc2ccccc2c(=O)[nH]1	96	102	89	84	98
COC(=O)Cc1c[nH]c2cccc(OCC(O)CN(Cc3ccc([N+](=O)[O-])cc3)C(C)(C)C)c12 (configuration not stated)	36	97	84	38	40*
N#Cc1ccc(-c2ccco2)nc1SCc1ccccc1	66	81	89	79	25*
COc1ccc(-c2c/c(=N\c3nc(-c4ccccc4)c(C)s3)c3ccccc3o2)cc1O	16	40*	34	17	31*
SMILES	HCT116 PTEN-null	Fibroblast inh	HUVEC prolif 384	HCT116 bCat-KO	H69AR inhibit
COc1ccc(/C(N)=N/OC(=O)CCCc2ccccc2)cc1OC	102	.	.	103	.
COc1ccc(-c2nnc(SCC(=O)N3CCCc4ccccc43)o2)cc1OC	80	98	85	88	37*
CCOC(=O)c1c(C2COc3ccccc3O2)csc1NC(=O)c1ccccc1 (configuration not stated)	0.5*	98	109	0.8*	75
O=C(Nc1cc2c(oc1=O)CCCC2=O)c1ccc(Cl)cc1	79	.	.	83	.
COC(=O)C1=C(C(=O)OC)SC(=C2C(=S)C(C)(C)N(C(=O)CC(C)C)c3ccccc32)S1	.	92	76	104	17*
Cc1nc2ccccn2c1-c1csc(NCc2ccco2)n1	70	91	98	64	78
COc1ccc(OC)c(S(=O)(=O)N2CCC(C(=O)N3CCc4ccccc4C3)CC2)c1	86	97	86	92	36*
CCOc1ccc2[nH]c(=O)c(CN(Cc3cccs3)Cc3nnnn3C(C)(C)CC)cc2c1	21	91	83	24	28*
Cc1ccc(NC(=O)CSc2nc3ccccc3c(=O)n2CCCC(=O)N2CCCC2)cc1	39	77	61	36	15*
COc1ccccc1-n1c(SCC(=O)Nc2ccc(F)cc2)nc2c(c1=O)SCC2	101	96	89	90	20*
Cc1ccc(C2C=C(c3ccccc3OC(F)F)Nc3ncnn32)cc1 (configuration not stated)	82	.	93	83	76
O=C(N/N=C1\CCCc2c1[nH]c1ccc([N+](=O)[O-])cc21)c1ccncc1	77	.	.	81	.
N#CC(c1ccc(F)cc1)c1ccc(C(=O)c2ccc(F)cc2)cc1 (configuration not stated)	28	96	71	15	98
O=C(NC1C=CS(=O)(=O)C1)c1sc2ccccc2c1Cl (configuration not stated)	6	76	73	8	1.7*
Cc1ccc(C(=O)c2c(C)oc3c2C(=O)C(=O)c2ccccc2-3)cc1	1.1*	2.1*	57	0.8*	1.0*
COc1ccc2c(c1)[nH]c1c(N3CCN(Cc4ccc5c(c4)OCO5)CC3)ncnc12	10	.	.	8	.
COC(=O)c1ccccc1NC(=S)N(Cc1ccc2c(c1)OCO2)Cc1cc2ccc(OC)cc2[nH]c1=O	67	.	.	72	.
Cc1cc(N/N=C/c2c(O)ccc3ccccc23)nc(-c2ccccc2O)n1	4	.	.	2.9*	.
c1ccc(CC2CCN(C3=Nc4cccc5cccc3c45)CC2)cc1	17	77	7.2*	21	26*
Cc1ccc(/C=C/C(O)=C2/C(=O)N(C)C3(C)CC2c2ccccc2O3)cc1 (configuration not stated)	3.0*	.	.	5.4*	.
O=C(CNC(=O)c1ccccc1F)NCCOc1ccccc1Cl	90	.	.	99	.
O=C(COC(=O)C1CC1)NCc1ccccc1Cl	103	.	.	100	.
Cc1ccc(-n2nc(C)c(NC(=O)CCl)c2C)cc1C	6	.	.	7	.
COC(=O)Oc1nsnc1N1CCOCC1	118	93	94	101	2.7*
CCOC(=O)C1CCCN(c2nc3ccccc3nc2C(C#N)C(=O)OCC)C1 (configuration not stated)	38	79	73	49	56
SMILES	HCT116 PTEN-null	Fibroblast inh	HUVEC prolif 384	HCT116 bCat-KO	H69AR inhibit
C=CCS(=O)(=O)c1nc2ccccc2s1	24	77	81	11	1.1*
Cc1ccc2oc(=O)c3cnn(CC(=O)N(CCC(C)C)Cc4ccco4)c3c2c1	90	97	71	94	38*
Cc1cccc(Cn2c(=O)n(-c3ccc(CC(=O)NCc4ccco4)cc3)c(=O)c3sccc32)c1	24	87	89	30	20*
Cc1cccc(NC(=O)Cc2coc3ccc4ccccc4c23)n1	83	90	87	79	98
Cc1cc(NCC2CCCO2)n2c(nc3ccccc32)c1C#N (configuration not stated)	90	102	88	106	65
Cc1ccccc1Cc1c(C)nc2nc(SCC(=O)NCc3ccco3)nn2c1C	78	.	.	86	.
Cc1cccc(Nc2nc(-c3cccs3)cs2)n1	52	89	80	51	62
